Experimental data taken from ChEMBL document CHEMBL1154150, “Synthesis and anticonvulsant activity of some new bishydrazones derived from 3,4-dipropyloxythiophene” (Eur J Med Chem, 2009).
Calls of active or inactive are those of the source. No cut-off for these calls is given here.

Columns and labels:
[1] = test system: Mus musculus; assay: Anticonvulsant activity in CF1 mouse assessed as protection against subcutaneous metrazole-induced seizures at 100 mg/kg, ip after 4 hrs; type: functional, organism-based; parameters: dose 100 mg/kg
[2] = test system: Mus musculus; assay: Anticonvulsant activity in CF1 mouse assessed as protection against 6 Hz electric shock-induced seizures at 100 mg/kg, ip after 4 hrs; type: functional, organism-based; parameters: dose 100 mg/kg
Procedure, shortened: (§1)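 Male CF-1 albino mice (18–25 g), compound suspended in 0.5% methyl cellulose/water or PEG 200, given i.p.; four mice per time point (0.25, 0.5, 1.0, 2.0, 4 h) challenged via corneal electrodes at 6 Hz, 32 mA for 3 s, current eliciting psychomotor seizure in 97% of animals; reported as protected/tested.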

[3] = test system: Mus musculus; assay: Anticonvulsant activity in CF1 mouse assessed as protection against 6 Hz electric shock-induced seizures at 100 mg/kg, ip after 2 hrs; type: functional, organism-based; parameters: dose 100 mg/kg; procedure, shortened: as §1
[4] = test system: Mus musculus; assay: Anticonvulsant activity in CF1 mouse assessed as protection against maximal electroshock-induced seizures at 30 mg/kg, ip after 0.5 hrs; type: functional, organism-based; parameters: dose 30 mg/kg
Procedure, shortened: (§2)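 Male CF-1 albino mice (18–25 g), dosed i.p. at 30, 100 or 300 mg/kg in 0.5% methyl cellulose/water or PEG 200 (0.01 ml/g); tested at intervals after dosing; protection = abolition of hind limb tonic extensor component of MES seizure; scored as protected/tested.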

[5] = test system: Mus musculus; assay: Anticonvulsant activity in CF1 mouse assessed as protection against maximal electroshock-induced seizures at 100 mg/kg, ip after 4 hrs; type: functional, organism-based; parameters: dose 100 mg/kg; procedure, shortened: as §2
[6] = test system: Mus musculus; assay: Anticonvulsant activity in CF1 mouse assessed as protection against subcutaneous metrazole-induced seizures at 30 mg/kg, ip after 0.5 hrs; type: functional, organism-based; parameters: dose 30 mg/kg
[7] = test system: Mus musculus; assay: Neurotoxicity in CF1 mouse at 300 mg/kg, ip after 0.5 hrs by rotarod test; type: toxicity, organism-based; parameters: dose 300 mg/kg, route intraperitoneal; settings: in vivo
Procedure, shortened: (§3)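 Rotorod neurotoxicity in male CF-1 mice (18–25 g) after i.p. compound in 0.5% methyl cellulose/water or PEG 200 at 30, 100 or 300 mg/kg; reported as number showing toxicity/number tested.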

[8] = test system: Mus musculus; assay: Anticonvulsant activity in CF1 mouse assessed as protection against subcutaneous metrazole-induced seizures at 300 mg/kg, ip after 4 hrs; type: functional, organism-based; parameters: dose 300 mg/kg
[9] = test system: Mus musculus; assay: Neurotoxicity in CF1 mouse at 30 mg/kg, ip after 0.5 hrs by rotarod test; type: toxicity, organism-based; parameters: dose 30 mg/kg, route intraperitoneal; settings: in vivo; procedure, shortened: as §3
[10] = test system: Mus musculus; assay: Anticonvulsant activity in CF1 mouse assessed as protection against 6 Hz electric shock-induced seizures at 100 mg/kg, ip after 0.5 hrs; type: functional, organism-based; parameters: dose 100 mg/kg; procedure, shortened: as §1
[11] = test system: Mus musculus; assay: Neurotoxicity in CF1 mouse at 30 mg/kg, ip after 4 hrs by rotarod test; type: toxicity, organism-based; parameters: dose 30 mg/kg, route intraperitoneal; settings: in vivo; procedure, shortened: as §3
[12] = test system: Mus musculus; assay: Anticonvulsant activity in CF1 mouse assessed as protection against 6 Hz electric shock-induced seizures at 100 mg/kg, ip after 0.25 hrs; type: functional, organism-based; parameters: dose 100 mg/kg; procedure, shortened: as §1
[13] = test system: Mus musculus; assay: Anticonvulsant activity in CF1 mouse assessed as protection against subcutaneous metrazole-induced seizures at 30 mg/kg, ip after 4 hrs; type: functional, organism-based; parameters: dose 30 mg/kg
[14] = test system: Mus musculus; assay: Neurotoxicity in CF1 mouse at 300 mg/kg, ip after 4 hrs by rotarod test; type: toxicity, organism-based; parameters: dose 300 mg/kg, route intraperitoneal; settings: in vivo; procedure, shortened: as §3
[15] = test system: Mus musculus; assay: Anticonvulsant activity in CF1 mouse assessed as protection against subcutaneous metrazole-induced seizures at 100 mg/kg, ip after 0.5 hrs; type: functional, organism-based; parameters: dose 100 mg/kg
[16] = test system: Mus musculus; assay: Neurotoxicity in CF1 mouse at 100 mg/kg, ip after 4 hrs by rotarod test; type: toxicity, organism-based; parameters: dose 100 mg/kg, route intraperitoneal; settings: in vivo; procedure, shortened: as §3
[17] = test system: Mus musculus; assay: Anticonvulsant activity in CF1 mouse assessed as protection against 6 Hz electric shock-induced seizures at 100 mg/kg, ip after 1 hr; type: functional, organism-based; parameters: dose 100 mg/kg; procedure, shortened: as §1
[18] = test system: Mus musculus; assay: Anticonvulsant activity in CF1 mouse assessed as protection against maximal electroshock-induced seizures at 100 mg/kg, ip after 0.5 hrs; type: functional, organism-based; parameters: dose 100 mg/kg; procedure, shortened: as §2
[19] = test system: Mus musculus; assay: Anticonvulsant activity in CF1 mouse assessed as protection against maximal electroshock-induced seizures at 300 mg/kg, ip after 4 hrs; type: functional, organism-based; parameters: dose 300 mg/kg; procedure, shortened: as §2
[20] = test system: Mus musculus; assay: Anticonvulsant activity in CF1 mouse assessed as protection against maximal electroshock-induced seizures at 30 mg/kg, ip after 4 hrs; type: functional, organism-based; parameters: dose 30 mg/kg; procedure, shortened: as §2
[21] = test system: Mus musculus; assay: Anticonvulsant activity in CF1 mouse assessed as protection against maximal electroshock-induced seizures at 300 mg/kg, ip after 0.5 hrs; type: functional, organism-based; parameters: dose 300 mg/kg; procedure, shortened: as §2
[22] = test system: Mus musculus; assay: Anticonvulsant activity in CF1 mouse assessed as protection against subcutaneous metrazole-induced seizures at 300 mg/kg, ip after 0.5 hrs; type: functional, organism-based; parameters: dose 300 mg/kg
[23] = test system: Mus musculus; assay: Neurotoxicity in CF1 mouse at 100 mg/kg, ip after 0.5 hrs by rotarod test; type: toxicity, organism-based; parameters: dose 100 mg/kg, route intraperitoneal; settings: in vivo; procedure, shortened: as §3

Row | Structure (SMILES) | Activity [1] | Activity [2] | Activity [3] | Activity [4] | Activity [5] | Activity [6] | Activity [7] | Activity [8] | Activity [9] | Activity [10] | Activity [11] | Activity [12] | Activity [13] | Activity [14] | Activity [15] | Activity [16] | Activity [18] | Activity [20] | Activity [21] | Activity [22] | also measured
1 | CCCOc1c(C(=O)NN=C(c2ccccc2)c2ccccc2)sc(C(=O)NN=C(c2ccccc2)c2ccccc2)c1OCCC | inactive | inactive | inactive | inactive | inactive | inactive | Non-toxic | inactive | Non-toxic | inactive | Non-toxic | inactive | inactive | Non-toxic | inactive | Non-toxic | inactive | inactive | inactive | inactive | Activity [17]: inactive; Activity [19]: inactive
2 | CCCOc1c(C(=O)N/N=C(\c2ccccc2)c2ccc(Br)s2)sc(C(=O)N/N=C(\c2ccccc2)c2ccc(Br)s2)c1OCCC | inactive | inactive | inactive | inactive | inactive | inactive | Toxic | inactive | Non-toxic | inactive | Non-toxic | inactive | inactive | Non-toxic | inactive | Toxic | inactive | inactive | inactive | inactive | Activity [17]: inactive; Activity [19]: inactive; Activity [23]: Toxic
3 | CCCOc1c(C(=O)NN=C2CCCCC2)sc(C(=O)NN=C2CCCCC2)c1OCCC | inactive | inactive | inactive | inactive | inactive | inactive | Non-toxic | inactive | Non-toxic | inactive | Non-toxic | inactive | inactive | Non-toxic | inactive | Non-toxic | inactive | inactive | inactive | inactive | Activity [17]: inactive; Activity [23]: Non-toxic
4 | CCCOc1c(C(=O)N/N=C\c2cc(OC)c(OC)c(OC)c2)sc(C(=O)N/N=C/c2cc(OC)c(OC)c(OC)c2)c1OCCC | inactive | inactive |  | inactive | inactive | inactive | Non-toxic | inactive | Non-toxic | inactive | Non-toxic | inactive | inactive | Non-toxic |  | Non-toxic | inactive | inactive | inactive | inactive | Activity [19]: inactive; Activity [23]: Non-toxic
